≈ marks a conversion by molar mass, not a printed value.
How the values were obtained:
[1] = Inhibition of Escherichia coli DNA topoisomerase-1A using supercoiled pHOT1 plasmid DNA as substrate assessed as inhibition of DNA relaxation after 30 mins by agarose gel electrophoresis
Summary of the method: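 Supercoiled plasmid DNA incubated with E. coli Topo IA in the presence of compound at […]. Relaxation products were resolved by electrophoresis on 1% agarose gel.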

Escherichia coli [2] = assay: Antibacterial activity against Escherichia coli DH5[alpha] assessed as growth inhibition after 18 to 24 hrs by broth microdilution method; type: functional
Escherichia coli [3] = assay: Antibacterial activity against Escherichia coli ATCC 25922 assessed as growth inhibition after 18 to 24 hrs by broth microdilution method; type: functional
Escherichia coli [4] = assay: Bactericidal activity against Escherichia coli DH5[alpha] by agar plating method; type: functional
Escherichia coli [5] = assay: Bactericidal activity against Escherichia coli ATCC 25922 by agar plating method; type: functional

Question: For `Oc1ccc(-c2nc3ccc(-c4nc5ccc(N6CCN(c7ccncc7)CC6)cc5[nH]4)cc3[nH]2)cc1`, which IC50 [1] is on record?
Answer: > 50 µM

Question: And the MIC50 (Escherichia coli [2])?
Answer: > 128 µg/mL

Question: What about the MIC50 (Escherichia coli [3]) of the same compound?
Answer: > 128 µg/mL

Question: For `O=C(NCCN1CCN(c2ccc3nc(-c4ccc5nc(-c6ccc(O)cc6)[nH]c5c4)[nH]c3c2)CC1)C(F)(F)F`, which IC50 [1] is on record?
Answer: 45.8 µM

Question: What about the MIC50 (Escherichia coli [2]) of the same compound?
Answer: > 128 µg/mL

Question: And the MIC50 (Escherichia coli [3])?
Answer: > 128 µg/mL

Question: Which IC50 [1] does the source give for `CCN1CCN(c2ccc3nc(-c4ccc5nc(-c6ccc(O)cc6)[nH]c5c4)[nH]c3c2)CC1` here?
Answer: 5.8 µM

Question: What about the MIC50 (Escherichia coli [2]) of the same compound?
Answer: 64 µg/mL (≈ 146 µM)

Question: What about the MIC90 (Escherichia coli [2]) of the same compound?
Answer: 121 µg/mL (≈ 276 µM)

Question: And the MIC50 (Escherichia coli [3])?
Answer: > 128 µg/mL

Question: And the MBC (Escherichia coli [4])?
Answer: 128 µg/mL (≈ 292 µM)

Question: For `Oc1ccc(-c2nc3ccc(-c4nc5ccc(N6CCN(c7ccc(F)cc7)CC6)cc5[nH]4)cc3[nH]2)cc1`, which IC50 [1] is on record?
Answer: 20.3 µM

Question: And the MIC50 (Escherichia coli [2])?
Answer: > 128 µg/mL

Question: What about the MIC50 (Escherichia coli [3]) of the same compound?
Answer: > 128 µg/mL

Question: What does the source list for `Oc1ccc(-c2nc3ccc(-c4nc5ccc(N6CCN(c7ccccc7)CC6)cc5[nH]4)cc3[nH]2)cc1`?
Answer: IC50 [1]: 60.3 µM; MIC50 (Escherichia coli [2]): > 128 µg/mL; MIC50 (Escherichia coli [3]): > 128 µg/mL

Question: For `COc1ccc(-c2nc3ccc(-c4nc5ccc(N6CCN(c7ccc(F)cc7)CC6)cc5[nH]4)cc3[nH]2)cc1OC`, which IC50 [1] is on record?
Answer: > 50 µM

Question: What about the MIC50 (Escherichia coli [2]) of the same compound?
Answer: > 128 µg/mL

Question: What about the MIC50 (Escherichia coli [3]) of the same compound?
Answer: > 128 µg/mL

Question: What does the source list for `COc1ccc(-c2nc3ccc(-c4nc5ccc(N6CCN(c7ccc(N)cc7)CC6)cc5[nH]4)cc3[nH]2)cc1OC`?
Answer: IC50 [1]: 20.3 µM; MIC50 (Escherichia coli [2]): > 128 µg/mL; MIC50 (Escherichia coli [3]): > 128 µg/mL

Question: What does the source list for `CCOc1ccc(-c2nc3ccc(-c4nc5ccc(N6CCN(CCNC(=O)C(F)(F)F)CC6)cc5[nH]4)cc3[nH]2)cc1`?
Answer: IC50 [1]: 50.8 µM; MIC50 (Escherichia coli [2]): 16 µg/mL (≈ 27.7 µM); MIC90 (Escherichia coli [2]): 22.5 µg/mL (≈ 39 µM); MIC50 (Escherichia coli [3]): 10.4 µg/mL (≈ 18 µM); MIC90 (Escherichia coli [3]): 20.8 µg/mL (≈ 36 µM); MBC (Escherichia coli [4]): 32 µg/mL (≈ 55.4 µM); MBC (Escherichia coli [5]): 32 µg/mL (≈ 55.4 µM)

Question: What does the source list for `CN(C)CCN1CCN(c2ccc3nc(-c4ccc5nc(-c6ccc(O)cc6)[nH]c5c4)[nH]c3c2)CC1`?
Answer: IC50 [1]: 8 µM; MIC50 (Escherichia coli [2]): 64 µg/mL (≈ 133 µM); MIC50 (Escherichia coli [3]): > 128 µg/mL

Question: Which IC50 [1] does the source give for `N#Cc1ccccc1N1CCN(c2ccc3nc(-c4ccc5nc(-c6ccc(O)cc6)[nH]c5c4)[nH]c3c2)CC1` here?
Answer: 20.4 µM

Question: What about the MIC50 (Escherichia coli [2]) of the same compound?
Answer: > 128 µg/mL

Question: And the MIC50 (Escherichia coli [3])?
Answer: > 128 µg/mL

Question: Which IC50 [1] does the source give for `CCOc1ccc(-c2nc3ccc(-c4nc5ccc(N6CCN(c7ccncc7)CC6)cc5[nH]4)cc3[nH]2)cc1` here?
Answer: > 50 µM

Question: And the MIC50 (Escherichia coli [2])?
Answer: > 128 µg/mL

Question: What about the MIC50 (Escherichia coli [3]) of the same compound?
Answer: > 128 µg/mL

Question: For `COc1ccc(-c2nc3ccc(-c4nc5ccc(N6CCN(CCN(C)C)CC6)cc5[nH]4)cc3[nH]2)cc1OC`, which IC50 [1] is on record?
Answer: 3 µM

Question: What about the MIC50 (Escherichia coli [2]) of the same compound?
Answer: 128 µg/mL (≈ 244 µM)

Question: And the MIC50 (Escherichia coli [3])?
Answer: 128 µg/mL (≈ 244 µM)

Question: With `COc1ccc(-c2nc3ccc(-c4nc5ccc(N6CCN(c7ccccc7)CC6)cc5[nH]4)cc3[nH]2)cc1OC` as the compound, how does the IC50 [1] read?
Answer: 3.8 µM

Question: And the MIC50 (Escherichia coli [2])?
Answer: > 128 µg/mL

Question: And the MIC50 (Escherichia coli [3])?
Answer: > 128 µg/mL

Question: Which IC50 [1] does the source give for `CCCN1CCN(c2ccc3nc(-c4ccc5nc(-c6ccc(O)cc6)[nH]c5c4)[nH]c3c2)CC1` here?
Answer: 20.8 µM

Question: And the MIC50 (Escherichia coli [2])?
Answer: > 128 µg/mL

Question: And the MIC50 (Escherichia coli [3])?
Answer: > 128 µg/mL

Question: With `Nc1ccc(N2CCN(c3ccc4nc(-c5ccc6nc(-c7ccc(O)cc7)[nH]c6c5)[nH]c4c3)CC2)cc1` as the compound, how does the IC50 [1] read?
Answer: 4.7 µM

Question: What about the MIC50 (Escherichia coli [2]) of the same compound?
Answer: 128 µg/mL (≈ 255 µM)

Question: What about the MIC50 (Escherichia coli [3]) of the same compound?
Answer: > 128 µg/mL

Question: For `Oc1ccc(-c2nc3ccc(-c4nc5ccc(N6CCN(c7ncccn7)CC6)cc5[nH]4)cc3[nH]2)cc1`, which IC50 [1] is on record?
Answer: > 50 µM

Question: What about the MIC50 (Escherichia coli [2]) of the same compound?
Answer: > 128 µg/mL

Question: And the MIC50 (Escherichia coli [3])?
Answer: > 128 µg/mL

Question: With `COc1ccc(-c2nc3ccc(-c4nc5ccc(N6CCN(c7ccccc7C#N)CC6)cc5[nH]4)cc3[nH]2)cc1OC` as the compound, how does the IC50 [1] read?
Answer: 3.76 µM

Question: What about the MIC50 (Escherichia coli [2]) of the same compound?
Answer: > 128 µg/mL

Question: And the MIC50 (Escherichia coli [3])?
Answer: > 128 µg/mL

Question: What does the source list for `CCN1CCN(c2ccc3nc(-c4ccc5nc(-c6ccc(OC)c(OC)c6)[nH]c5c4)[nH]c3c2)CC1`?
Answer: IC50 [1]: 12.3 µM; MIC50 (Escherichia coli [3]): 16 µg/mL (≈ 33.2 µM); MIC90 (Escherichia coli [3]): 14.8 µg/mL (≈ 30.7 µM); MBC (Escherichia coli [4]): 16 µg/mL (≈ 33.2 µM); MBC (Escherichia coli [5]): 32 µg/mL (≈ 66.3 µM)

From ChEMBL document CHEMBL3286094, “Synthesis and biological evaluation of novel bisbenzimidazoles as Escherichia coli topoisomerase IA inhibitors and potential antibacterial agents” (J Med Chem, 2014)
